# Published values collected from several papers.
# Protocols differ between the studies behind these lines. pIC50: −log10 of the molar value.
# Cell line: PANC-1
# Read-out: cell growth or viability
Compound,test,setting,measurement,value
CC(=O)c1ccc(N=Nc2c(C(=O)O)cc(O)c(O)c2O)cc1,MTT,,pIC50,4.90
Cc1ncsc1-c1ccc(CNC(=O)[C@@H]2C[C@@H](O)CN2C(=O)[C@@H](NC(=O)CCCCCCCCCCCC(=O)NCCCCC#Cc2cccc(-c3nn(-c4nc(C(=O)O)cs4)c(CC4CC4)c3Cc3ccc(S(N)(=O)=O)cc3)c2)C(C)(C)C)cc1,CCK-8,72 h,GI50,16.1 µM
Cc1ccc2[nH]c(=O)c3cc(C(=O)NCCCN(C)Cc4ccccc4)sc3c2c1,MTT,24 h,pIC50,4.77
COc1cccc2c1C(=O)c1c(O)c3c(c(O)c1C2=O)C[C@@](O)(C(=O)CO)C[C@@H]3O[C@H]1C[C@H](N)[C@H](O)[C@H](C)O1,WST-1,72 h,pIC50,6.28
CNc1ncc2cc(-c3ccc(-c4cccc(C)n4)cc3Cl)c(=O)n(C[C@H]3OC[C@H](N)CO3)c2n1,MTT,24 h,pIC50,4.63
COc1cccc(C(=O)O[C@@H]2CN3Cc4c(cc5c(c4OC)OCO5)[C@@]24C=C[C@H](OC)C[C@@H]34)c1,WST-1,,pIC50,5.06
COc1cc(Nc2nccc(-c3cnn4nc(OC)ccc34)n2)cc(C(F)(F)F)c1,ATP luminescence,,pIC50,6.12
COc1c2c(cc3c1OCO3)[C@]13C=C[C@H](OC)C[C@H]1N(C2)C[C@H]3OC(=O)c1cccc(C)c1,WST-1,,pIC50,< 5.00
O=C(O)/C=C/c1ccc(O)c(O)c1,MTT,,pIC50,5.39
CCN(CC)CCCC(C)Nc1cnc(C(=O)Nc2cc(F)cc3cccnc23)cn1 (centres unmarked),MTT,,pIC50,5.14
O=C(O)c1cc(O)c(O)c(O)c1,MTT,,pIC50,4.75
CC(C)C[C@H](NC(=O)[C@H](Cc1ccccc1)NC(=O)c1cnccn1)B(O)O,ATP luminescence,,pIC50,8.00
COc1ccc(C(=O)O[C@@H]2CN3Cc4c(cc5c(c4OC)OCO5)[C@@]24C=C[C@H](OC)C[C@@H]34)cc1,WST-1,,pIC50,< 5.00
CC(=O)c1ccc(/N=N/c2cc(/C=C/C(=O)O)ccc2O)cc1,MTT,,pIC50,< 4.30
